Experimental data from ChEMBL document CHEMBL4270554, “Discovery of the cancer cell selective dual acting anti-cancer agent (Z)-2-(1H-indol-3-yl)-3-(isoquinolin-5-yl)acrylonitrile (A131)” (Eur J Med Chem, 2018).
Active and inactive are the calls of the source. No cut-off for these calls is given here.

Assays:
[1] = Solubility of the compound in 10% DMSO/90% water at pH 7 by HPLC analysis; type: physicochemical
Outline: (§1)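 1 mg of HCl salt mixed with vehicle (0.5 mL total), target 1 mg/mL. Components added in order: organic solvent (DMSO, ethanol or NMP), then PEG400, then water, vortexing after each addition. Sonicated 15 min, left 3 h at room temperature, then centrifuged 5 min.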

[2] = Solubility of the compound in 10% DMSO/90% water at pH 3.5 by HPLC analysis; type: physicochemical; outline: as §1
[3] = Oral bioavailability in Wistar rat at 10 mg/kg by LC-MS/MS analysis; type: ADME, organism-based; conditions: in vivo
Outline: (§2)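 Male Wistar rats, n = 3 per route, dosed with HCl salt as 1 mg/mL solution in 10% DMSO/50% PEG400/40% water pH 5. Doses 2 mg/kg iv or 10 mg/kg po. Heparinised blood sampled via catheter (0–4 h iv, 0–24 h po), plasma analysed by LC-MS/MS. Parameters derived by non-compartmental analysis.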

[4] = Half life in Wistar rat at 10 mg/kg, po by LC-MS/MS analysis; type: ADME, organism-based; conditions: in vivo
Outline: (§3)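 Male Wistar rats dosed orally at 10 mg/kg with HCl salt as solution in 10% DMSO, 50% PEG400, 40% water pH 5. Catheter blood over 0-24 h into heparin, plasma by LC-MS/MS. Non-compartmental PK; n = 3, mean (SD).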

[5] = MRT in Wistar rat at 10 mg/kg, po by LC-MS/MS analysis; type: ADME, organism-based; conditions: in vivo; outline: as §2
[6] = AUC (0 to infinity) in Wistar rat at 2 mg/kg, iv by LC-MS/MS analysis; type: ADME, organism-based; parameters: dose 2 mg/kg, time infinity, route intravenous; conditions: in vivo
Outline: (§4)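 Male Wistar rats (n = 3), intravenous dose of 2 mg/kg HCl salt as 1 mg/ml solution in 10% DMSO, 50% PEG400, 40% water pH 5. Catheter blood sampling over 0–4 h into heparin. Plasma separated, stored at -80 °C, measured by LC-MS/MS. Non-compartmental estimation, mean (SD).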

[7] = Solubility of the compound in 10% EtOH/50% PEG400/40% water at pH 3.5 by HPLC analysis; type: physicochemical; outline: as §1
[8] = Solubility of the compound in 60% PEG400/40% water at pH 3.5 by HPLC analysis; type: physicochemical; outline: as §1
[9] = Solubility of the compound in 60% PEG400/40% water at pH 5 by HPLC analysis; type: physicochemical; outline: as §1
[10] = Solubility of the compound in 10% EtOH/50% PEG400/40% water at pH 5 by HPLC analysis; type: physicochemical; outline: as §1
[11] = Cmax in Wistar rat at 10 mg/kg, po by LC-MS/MS analysis; type: ADME, organism-based; parameters: dose 10 mg/kg, route oral; conditions: in vivo; outline: as §3
[12] = Solubility of the compound in 10% DMSO/90% water at pH 5 by HPLC analysis; type: physicochemical; outline: as §1
[13] = Solubility of the compound in 10% NMP/50% PEG400/40% water at pH 5 by HPLC analysis; type: physicochemical; outline: as §1
[14] = Tmax in Wistar rat at 10 mg/kg, po by LC-MS/MS analysis; type: ADME, organism-based; conditions: in vivo; outline: as §2
[15] = AUC (0 to infinity) in Wistar rat at 10 mg/kg, po by LC-MS/MS analysis; type: ADME, organism-based; parameters: dose 10 mg/kg, time infinity, route oral; conditions: in vivo
Outline: (§5)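 Male Wistar rats (n = 3), single oral dose of 10 mg/kg HCl salt given as 1 mg/ml solution in 10% DMSO, 50% PEG400, 40% water pH 5. Blood drawn from catheter over 0–24 h into heparin tubes. Plasma spun off, stored at -80 °C, quantified by LC-MS/MS. Parameters by non-compartmental analysis, mean (SD).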

[16] = AUC (0 to t) in Wistar rat at 10 mg/kg, po by LC-MS/MS analysis; type: ADME, organism-based; conditions: in vivo; outline: as §5
[17] = Solubility of the compound in 10% DMSO/50% PEG400/40% water at pH 3.5 by HPLC analysis; type: physicochemical; outline: as §1
[18] = Solubility of the compound in 10% DMSO/50% PEG400/40% water at pH 5 by HPLC analysis; type: physicochemical; outline: as §1
[19] = MRT in Wistar rat at 2 mg/kg, iv by LC-MS/MS analysis; type: ADME, organism-based; conditions: in vivo; outline: as §2
[20] = Solubility of the compound in 60% PEG400/40% water at pH 7 by HPLC analysis; type: physicochemical; outline: as §1
[21] = Solubility of the compound in 10% NMP/50% PEG400/40% water at pH 3.5 by HPLC analysis; type: physicochemical; outline: as §1
[22] = Terminal half life in Wistar rat at 2 mg/kg, iv by LC-MS/MS analysis; type: ADME, organism-based; conditions: in vivo, read-out: beta t1/2 (converted); outline: as §2
[23] = AUC (0 to t) in Wistar rat at 2 mg/kg, iv by LC-MS/MS analysis; type: ADME, organism-based; conditions: in vivo; outline: as §4
HeLa [24] = experiment: Induction of autophagy in human HeLa cells assessed as increase in LC3-2 to LC3-1 ratio at 50 uM after 6 hrs by immunoblot analysis relative to control; type: functional
Outline: (§6)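 HeLa cells exposed 6 h to test agent (0.625–10 μM series) or chloroquine (1.25–100 μM series) vs DMSO; lysed in 1% Triton buffer (25 mM Tris pH 8.0, 150 mM NaCl, DTT, protease/phosphatase inhibitors), 14% SDS-PAGE, immunoblot with anti-LC3, anti-pH3(Ser10), β-actin loading. LC3-II/LC3-I band intensity ratio expressed relative to DMSO control.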

HeLa [25] = experiment: Induction of autophagy in human HeLa cells assessed as increase in LC3-2 to LC3-1 ratio at 100 uM after 6 hrs by immunoblot analysis relative to control; type: functional; outline: as §6
HeLa [26] = experiment: Induction of autophagy in human HeLa cells assessed as increase in LC3-2 to LC3-1 ratio at 2.5 uM after 6 hrs by immunoblot analysis relative to control; type: functional; outline: as §6
HeLa [27] = experiment: Induction of mitotic arrest in human HeLa cells assessed as formation of disorganized spindles at 15 to 25 uM after 6 hrs by DAPI staining-based immunofluorescence analysis; type: functional, cell-based
HeLa [28] = experiment: Induction of autophagy in human HeLa cells assessed as increase in LC3-2 to LC3-1 ratio at 1.25 uM after 6 hrs by immunoblot analysis relative to control; type: functional; outline: as §6
HeLa [29] = experiment: Induction of mitotic arrest in human HeLa cells assessed as formation of misaligned chromosomes at 15 to 25 uM after 6 hrs by DAPI staining-based immunofluorescence analysis; type: functional, cell-based
HeLa [30] = experiment: Inhibition of mitotic progression in human HeLa cells assessed as upregulation of phosphorylated histone H3 (Ser10) level up to 100 uM after 6 hrs by immunoblot analysis; type: functional, cell-based
Outline: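 HeLa cells treated 6 h with 0.625–10 μM test agent or chloroquine (1.25–100 μM), or DMSO. Lysis in 1% Triton buffer (pH 8.0) with protease and phosphatase inhibitors, 14% SDS-PAGE, immunoblot for LC3, pH3 (Ser10) and β-actin. Band intensity ratios (LC3-II/LC3-I; pH3) expressed relative to DMSO control.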

HeLa [31] = experiment: Induction of autophagy in human HeLa cells assessed as increase in LC3-2 to LC3-1 ratio at 10 uM after 6 hrs by immunoblot analysis relative to control; type: functional; outline: as §6

For Cl.N#C/C(=C\c1cccc2cnccc12)c1c[nH]c2ccccc12, the solubility [1] was 3 µg/mL, the solubility [2] was 7 µg/mL and the bioavailability [3] was 43%. For the same compound, the half-life [4] was 96 min, the MRT [5] was 113 min and the AUC(0-inf) [6] was 822 ng·h/mL. The solubility [7] was 1300 µg/mL, the solubility [8] was 1060 µg/mL and the solubility [9] was 940 µg/mL. For the same compound, the solubility [10] was 741 µg/mL, the Cmax [11] was 1130 ng/mL and the solubility [12] was 6 µg/mL. It also gave a solubility [13] of 1170 µg/mL, a Tmax [14] of 43.2 min and an AUC(0-inf) [15] of 1770 ng·h/mL. It also gave an AUC(0-t) [16] of 1690 ng·h/mL, a solubility [17] of 966 µg/mL and a solubility [18] of 1200 µg/mL. For the same compound, the MRT [19] was 17.4 min, the solubility [20] was 869 µg/mL and the solubility [21] was 1220 µg/mL. For the same compound, the half-life [22] was 21.6 min and the AUC(0-t) [23] was 820 ng·h/mL.
In the case of CCN(CC)CCCC(C)Nc1ccnc2cc(Cl)ccc12 (stereo unspecified) [CHLOROQUINE], the “fold change (FC)” value (HeLa [24]) is reported as 4.2, the “fold change (FC)” value (HeLa [25]) is reported as 4.2 and the “fold change (FC)” value (HeLa [26]) is reported as 1.9. The Activity (HeLa [27]) was “inactive”, the “fold change (FC)” value (HeLa [28]) was 1.7 and the Activity (HeLa [29]) was “inactive”. The inhibition (HeLa [30]) was “inactive” and the “fold change (FC)” value (HeLa [31]) was 3.1.
